For 10 compounds, MIC and MBC results are on record in ChEMBL document CHEMBL3351297, “In Vitro Antibacterial Activity of Prenylated Guanidine Alkaloids from Pterogyne nitens and Synthetic Analogues” (2014).

≈ marks a conversion by molar mass, not a printed value. Bounds are passed on as bounds.

Assay [1] concerns Staphylococcus aureus. The assay is described as follows: Antimicrobial activity against methicillin-resistant Staphylococcus aureus EMRSA-16 assessed as absence of growth after 18 hrs by MTT assay. In kind it is functional. Particulars: EMRSA-16, 18 h. In short, it runs like this: (§1)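 Strains were pre-grown on nutrient agar for 24 h at 37 °C. Inoculum was 1 × 10^6 cfu/mL in normal saline, set against a 0.5 McFarland standard. Compounds were dissolved in DMSO and serially diluted in cation-adjusted Mueller-Hinton broth (20 mg/L Ca2+, 10 mg/L Mg2+) over 512 to 0.5 mg/L. Plates ran 18 h at 37 °C. MTT was added for 20 min; blue meant growth. MIC is the lowest concentration without growth.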

Assay [2] has as its system Staphylococcus aureus. The assay is described as follows: Antimicrobial activity against multi-drug-resistant Staphylococcus aureus SA-1199B expressing NorA efflux pump assessed as absence of growth after 18 hrs by MTT assay. In kind it is functional. A digest of the protocol: as §1
On the technique in general: Tetrazolium assays rely on reduction of a dye to a coloured formazan, in cell work by metabolically active cells.

In assay [3] the test system is Staphylococcus aureus. The assay is described as follows: Antimicrobial activity against methicillin-resistant Staphylococcus aureus EMRSA-15 assessed as absence of growth after 18 hrs by MTT assay. The class given is functional. Particulars: EMRSA-15, 18 h. In short, it runs like this: as §1
In assay [4] the test system is Staphylococcus aureus. The assay is described as follows: Antimicrobial activity against Staphylococcus aureus ATCC25943 assessed as absence of growth after 18 hrs by MTT assay. The class given is functional. To be noted: ATCC25943, 18 h. A digest of the protocol: as §1
In assay [5] the test system is Staphylococcus aureus. The experiment in a line: Antimicrobial activity against macrolide-resistant Staphylococcus aureus RN4220 assessed as absence of growth after 18 hrs by MTT assay. To be noted: RN4220, 18 h.
Assay [6] concerns Staphylococcus aureus. The experiment in a line: Antimicrobial activity against methicillin-resistant Staphylococcus aureus XU212 assessed as absence of growth after 18 hrs by MTT assay. To be noted: XU212, 18 h. In kind it is functional. A digest of the protocol:
as §1

For assay [7], the system named is Staphylococcus aureus. The assay is described as follows: Bactericidal activity against multi-drug-resistant Staphylococcus aureus SA-1199B expressing NorA efflux pump incubated for 24 hrs followed by transfer to Petri dishes and measured after 24 hrs. Particulars: read-out: MBC99.9.

As to `CC(C)=CCN=C(NCC=C(C)C)NCC=C(C)C`, the MIC in assay [1], in assay [2], in assay [3], in assay [4], in assay [5] and in assay [6] was more than 512 µg/mL each time.

With `CC(C)=CCC/C(C)=C/CNC(=S)NC/C=C(\C)CCC=C(C)C`, the minimal inhibitory concentration (MIC) (as a rule, the lowest concentration found to suppress growth) in assay [1] is 32 µg/mL (≈ 91.8 µM); in assay [2] it was 128 µg/mL (≈ 367 µM); in assay [3] it was more than 512 µg/mL; in assay [4] it was 128 µg/mL (≈ 367 µM); in assay [5] it was 128 µg/mL (≈ 367 µM); in assay [6] it was 128 µg/mL (≈ 367 µM).

Consider `CC(C)=CCC/C(C)=C/CNC(=O)NC/C=C(\C)CCC=C(C)C`, for which the MIC in assay [1], in assay [2], in assay [3], in assay [4], in assay [5] and in assay [6] was more than 512 µg/mL in each case.

Regarding `CC(C)=CCC/C(C)=C/C=N/C(N)N`, the MIC in assay [1] worked out at 8 µg/mL (≈ 41 µM); in assay [2] it was 32 µg/mL (≈ 164 µM); in assay [3], 16 µg/mL (≈ 81.9 µM); in assay [4] it was 16 µg/mL (≈ 81.9 µM); in assay [5], 16 µg/mL (≈ 81.9 µM); in assay [6], 8 µg/mL (≈ 41 µM).

As for `CC(C)=CCN=C(N)N` [GALEGINE], the minimum inhibitory concentration (MIC) in assay [1], in assay [2], in assay [3], in assay [4], in assay [5] and in assay [6] was 4 µg/mL (≈ 31.4 µM) throughout. The MBC in assay [7] is 4 µg/mL (≈ 31.4 µM).

Turning to `CC(C)=CCC/C(C)=C/CNC(=N)NC/C=C(\C)CCC=C(C)C` [NITENSIDINE A], the MIC in assay [1] was 8 µg/mL (≈ 24.1 µM); in assay [2] it was 32 µg/mL (≈ 96.5 µM); in assay [3], 16 µg/mL (≈ 48.3 µM); in assay [4], 16 µg/mL (≈ 48.3 µM); in assay [5], 16 µg/mL (≈ 48.3 µM); in assay [6] it was 8 µg/mL (≈ 24.1 µM).

`CC(C)=CCC/C(C)=C/CN(C)C(=N)N(C)C/C=C(\C)CCC=C(C)C` [NITENSIDINE C]: the minimal inhibitory concentration (MIC) in assay [1] turned out to be 8 µg/mL (≈ 22.2 µM); in assay [2], 32 µg/mL (≈ 89 µM); in assay [3], 32 µg/mL (≈ 89 µM); in assay [4], 16 µg/mL (≈ 44.5 µM); in assay [5], 16 µg/mL (≈ 44.5 µM); in assay [6] it was 8 µg/mL (≈ 22.2 µM).

On to `CC(C)=C/C=C/C1(C)CCN=C(N)N1` (configuration not stated) [NITENSIDINE E], for which the minimum inhibitory concentration (MIC) was found to be 8 µg/mL (≈ 41.4 µM) in assay [1]; 32 µg/mL (≈ 166 µM) in assay [2]; 32 µg/mL (≈ 166 µM) in assay [3]; 16 µg/mL (≈ 82.8 µM) in assay [4]; 16 µg/mL (≈ 82.8 µM) in assay [5]; 8 µg/mL (≈ 41.4 µM) in assay [6].

For `CCn1cc(C(=O)O)c(=O)c2cc(F)c(N3CCNCC3)cc21` [NORFLOXACIN], the minimum inhibitory concentration (MIC) in assay [1] turned out to be 128 µg/mL (≈ 401 µM); in assay [2] it was 32 µg/mL (≈ 100 µM); in assay [3] it was 0.5 µg/mL (≈ 1.57 µM); in assay [4], 0.5 µg/mL (≈ 1.57 µM); in assay [5], 0.5 µg/mL (≈ 1.57 µM); in assay [6] it was 8 µg/mL (≈ 25.1 µM).

`CC(C)=CCNC(=N)NCC=C(C)C` [PTEROGYNIDINE]: the MIC in assay [1], in assay [2], in assay [3], in assay [4], in assay [5] and in assay [6] was 4 µg/mL (≈ 20.5 µM) each time. The MBC in assay [7] was found to be 4 µg/mL (≈ 20.5 µM).
